# Screening data as filed in PubChem.
# Compounds with a hit are over-represented: about 1.9% of the library has one in this group of screens.
# MBD2 DNA inh = blocks human MBD2 binding to methylated DNA; Q9UBB5; TR-FRET, MBD2 binding to methylated oligonucleotide; inhibition, % at 4.4 µM; hit rate 0.31% among 370,000; AID 686964; in the data active means inhibition above about 13%
# Target sequence (Q9UBB5 whole entry, looked up): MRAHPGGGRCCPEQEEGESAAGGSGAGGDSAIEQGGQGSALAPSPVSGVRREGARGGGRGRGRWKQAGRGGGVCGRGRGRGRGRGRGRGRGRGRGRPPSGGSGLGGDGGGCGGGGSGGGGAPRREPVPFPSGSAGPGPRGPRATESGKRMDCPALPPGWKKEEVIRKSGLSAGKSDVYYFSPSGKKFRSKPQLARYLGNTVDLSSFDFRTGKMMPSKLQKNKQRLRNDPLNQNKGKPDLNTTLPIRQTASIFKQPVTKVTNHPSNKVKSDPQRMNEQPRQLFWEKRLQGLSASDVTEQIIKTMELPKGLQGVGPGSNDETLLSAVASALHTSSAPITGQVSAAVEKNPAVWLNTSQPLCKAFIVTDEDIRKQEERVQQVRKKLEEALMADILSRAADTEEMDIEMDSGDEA
# Rin1 Abl inh = inhibitors of human Rin1-Abl protein interaction; TR-FRET Rin1/Abl binding, biochemical; inhibition, % at 7.35 µM; hit rate 0.4% among 360,000; AID 588664; in the data active means inhibition above about 5%, passing the limit was not always enough
# UHRF1 MBD2 ctr = human UHRF1 methylated DNA binding inhibitors; inhibition, % at 4.4 µM; hit rate 0.75% among 370,000; UHRF1 binding to methylated oligo, TR-FRET; AID 687016; Q96T88; in the data active means inhibition above about 21%;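 further: UHRF1 SRA domain binding a hemimethylated CpG hairpin DNA probe; 0% = median of test compound wells and 100% = reference inhibitor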
# TDP2 inh = blocks human TDP2 phosphodiesterase activity | inhibition, % at 12.8 µM | AID 720702 | O95551 | recombinant TDP2, T5PNP hydrolysis, p-nitrophenol absorbance 415 nm | hit rate 0.34% among 370,000;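 active means inhibition above the mean of all tested compounds plus 3 SD, set per campaign, cut at about 25% in these data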;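 further: 0% = DMSO with enzyme and 100% = buffer with substrate but no TDP2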
#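 Incubation: 2 h at 37 °C; Test system: recombinant human TDP2; Quantity: enzyme 120 nM; Read-out basis: percent inhibition; Medium: 50 mM Tris-HCl pH 7.5 with Mg2+, KCl, DTT, BSA; Repeats: single replicate; Compound: 12.8 µM single point, 1% DMSO; Signal: epi absorbance; Reagent: 5 mM T5PNP chromogenic substrate; Benchmarks: no-enzyme high, DMSO-plus-enzyme low.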
# LEDGF integ inh = blocks HIV-1 LEDGF/p75-dependent DNA integration; inhibition, % at 3.7 µM; TR-FRET IN-LEDGF/p75 DNA integration, Eu/Cy5; AID 743269; hit rate 0.64% among 370,000;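 active means inhibition above the screen-wide mean plus 3 SD, cut at about 13% in these data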;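 further: signal is the Cy5 over europium emission ratio at 671 and 618 nm; 0% = plate median of compound wells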
# IN multimer act = HIV-1 integrase multimerization activation, counter-screen | activation, % at 7.7 µM | hit rate 17% among 2,000 | TR-FRET HIV-1 integrase multimerization, biochemical | shares compounds with LEDGF integ inh; in the data active means activation above about 8.9%
# TR-FRET interf = optically interferes with TR-FRET readout in LEDGF counter-screen; shares compounds with LEDGF integ inh; TR-FRET optical interference counterscreen, HIV-1 IN multimerization; inhibition, % at 7.7 µM; 2,000 tested, under 10 active; AID 1053135;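 active means inhibition above the mean over all tested compounds plus 3 SD, which no compound reached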;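 further: 0% = integrase with antibodies and DMSO and 100% = antibodies without integrase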
# LEDGF integ conf = confirmation of HIV-1 LEDGF/p75-dependent integration inhibitors. shares compounds with LEDGF integ inh. TR-FRET LEDGF/p75-dependent HIV-1 integration, biochemical. inhibition, % at 3.7 µM. hit rate 36% among 2,000; in the data active means inhibition above about 14%
# An asterisk follows results filed as active; . = not tested or not shown.
SMILES,MBD2 DNA inh,Rin1 Abl inh,UHRF1 MBD2 ctr,TDP2 inh,LEDGF integ inh,IN multimer act,TR-FRET interf,LEDGF integ conf
C[C@H]1CCC/C=C/C(=O)c2c(cc(O)c(Cl)c2O)CC(=O)O1,-0.7,.,-0.6,3.2,10.7,.,.,.
Oc1cc(CNC2CCCCC2)c(O)cc1CNC1CCCCC1,-7.8,2.8,-6.6,1.6,13.8*,3.2,-11.7,24.0*
CN(C)c1cccc(F)c1C(=O)NC(=O)Nc1ccc(Cl)cc1,2.1,9.0,0.4,-6.2,0.4,.,.,.
Cc1ccc(C)c(S(=O)(=O)/N=C2\C=C(NS(=O)(=O)c3ccccc3)C(=O)c3ccccc32)c1,-12.3,-2.3,-7.1,18.4,8.9,.,.,.
CC1=CC(C)(C)N2C(=O)C(=Nc3ccc(O)cc3)c3cccc1c32,-22.7,-8.0,-11.1,11.5,16.9*,18.9*,-68.1,45.4*
COc1ccccc1NC(=O)OC1CC2CC1[C@H]1CCCCN1[C@H]2Cc1ccccc1 (some centres not stated),2.9,.,3.9,4.5,3.4,.,.,.
O=C(CS(=O)(=O)Cc1ccccc1)Nc1nc2c(s1)CCCC2,-1.1,-4.6,-2.2,-12.0,-0.7,.,.,.
O=C1OC(c2ccccc2)=N/C1=C\C=C\c1ccco1,9.5,-1.6,32.2*,7.2,40.8*,-0.7,3.4,3.4
CCOC(=O)NC1(NC2CCCCC2)Oc2ccccc2O1,-0.3,0.3,4.6,-0.4,21.8*,-1.3,6.5,-2.1
CC[C@@]1(O)C(=O)OCc2c1cc1n(c2=O)Cc2cc3c(N)cccc3nc2-1,-10.8,-0.9,-0.9,15.4,23.0*,14.0*,-49.6,10.0
CC(C)Cc1cc(C(=O)Nc2cc(Cl)ccc2Cl)no1,4.1,-0.3,1.5,9.2,-1.5,.,.,.
CCSc1nc(-c2ccco2)ccc1C#N,-1.0,-3.8,7.8,-14.3,16.4*,-2.0,10.3,13.0
O=C(NCc1cccs1)C1C2C=CC3(CN(Cc4ccccc4)C(=O)C13)O2 (configuration not stated),-4.2,.,-2.2,-6.4,0.8,.,.,.
Cc1cc(C)c2cc(C#N)c(NCCNC(=O)c3ccccn3)nc2c1,-7.6,.,0.3,0.7,-0.7,.,.,.
COc1ccc(C(=O)NCC(=O)Nc2ccc(-c3ccccc3)cc2)cc1,-2.2,1.1,-1.0,8.3,18.0*,11.2*,-56.4,-2.0
COc1ccc(C(=O)OCCN2CCN(C3CN(Cc4cn(Cc5cccc(F)c5)nn4)S(=O)(=O)C3)CC2)cc1OC (configuration not stated),1.9,.,12.1,1.1,-0.8,.,.,.
O=C(c1ccccc1)c1cccc(NC(=O)c2ccc(Br)o2)c1,-4.2,2.1,-0.5,-3.8,18.4*,-1.9,9.9,-4.3
COc1ccc(-c2csc(NC(=O)c3cccs3)c2C(=O)O)cc1OC,4.9,-3.1,0.0,-1.1,17.9*,1.5,-7.6,10.1
C=CCN1C(=O)[C@@H](CC(=O)NCc2ccc(C)o2)[C@]2(C(=O)OCC)CCCCC/C=C/12,-5.5,.,13.6,-1.1,-4.0,.,.,.
CC(C)(C)c1ccc(NC(=O)CCNC(=O)c2ccco2)cc1,-3.1,-1.5,1.4,-4.6,-3.2,.,.,.
N#CC(CC(=O)OCc1ccccc1)NC(=O)OCc1ccccc1 (configuration not stated),0.5,-5.4,-0.4,-4.1,33.0*,-1.2,6.2,-2.6
CCOC(=O)c1ccc(NC(=O)CN2C(=O)C3C4C=CC(C4)C3C2=O)cc1 (configuration not stated),1.6,1.7,2.1,7.2,0.7,.,.,.
CC(C)(C)OC(=O)C[C@H]1C/C=C\C[C@H](CC(=O)NCCO)C(=O)NCCOC1=O,2.2,-0.4,-1.1,-8.3,0.3,.,.,.
COc1cnc(-c2ccccc2)nc1Sc1ccccc1,1.5,1.7,4.6,-7.8,-1.4,.,.,.
